The record followed here is ChEMBL document CHEMBL4138312 (J Med Chem, 2018).

A value given as a limit tells only on which side of the number the result lay.

Usually IC50 stands for the concentration that inhibits the measured activity by half. As usually defined, the inhibition is how much of the control response was suppressed. Usually half-life stands for the time needed for the level to fall by half in the phase considered. Read a low half-life as fast loss. Usually bioavailability stands for dose-corrected exposure relative to a reference, in per cent. The low end stands for poor availability, the high end for good availability. One may read the EC50 as the midpoint of the concentration-response curve. Usually clearance stands for a measure of how efficiently the substance is removed, as volume per time. Low values mean a low capacity for elimination, high ones a high capacity for elimination.

Data set [1] concerns the target Non-receptor tyrosine-protein kinase TYK2 (Homo sapiens, UniProt P29597). Description: Inhibition of recombinant human N-terminal GST-tagged TYK2 (871 to 1187 residues) expressed in baculovirus expression system using 5FAM-GEEPLYWSFPAKKK-NH2 as substrate after 10 mins by caliper assay. In outline: (§1)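 Biochemical kinase inhibition IC50 measured at 5 mM ATP. Values are the geometric mean of at least two independent experiments.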

Data set [2] addresses T1, Tyrosine-protein kinase JAK1 (Homo sapiens, UniProt P23458). Description: Inhibition of cytoplasmic recombinant human GST-tagged JAK1 (886 to 1154 residues) expressed in insect cells using FITC-C6-KKHTDDGYMPMSPGVA-NH as substrate after 10 mins by caliper assay. The essentials: as §1
Data set [3] concerns the target T1, Tyrosine-protein kinase JAK1. Description: Inhibition of cytoplasmic recombinant human GST-tagged JAK1 (886 to 1154 residues) expressed in baculovirus at 1 uM. In outline:
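Single-concentration screen at 1 μM across a panel of 386 kinases to profile broad kinase selectivity.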

A short description of data set [4]: Half life in CD1 mouse at 3 mg/kg, iv by LC/MS/MS analysis. In kind it is ADME, organism-based. The following applies: in vivo. In outline: (§2)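 Mouse pharmacokinetics after a single iv dose of 3 mg/kg in 10% HPbCD + 5% dextrose in WFI at pH 4. Plasma clearance, half-life and steady-state volume of distribution were derived.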
Data set [5] can be described thus: Oral bioavailability in CD1 mouse at 10 mg/kg administered via gavage by LC/MS/MS analysis. In kind it is ADME, organism-based. The following applies: in vivo. The essentials: (§3)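 Mouse pharmacokinetics after oral dosing at 10 or 50 mg/kg. The 10 mg/kg dose was given in 10% HPbCD + 5% dextrose in WFI at pH 4. The 50 mg/kg dose was given in 5% SBECD in WFI at pH 2. Plasma exposure (AUC), half-life and oral bioavailability were derived.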

In data set [6] the test system is Mus musculus. The experiment in a line: Time above EC50 for inhibition of JAK1 in CD1 mouse at 50 mg/kg, po administered via gavage. The following applies: in vivo.
Data set [7] concerns the target Tyrosine-protein kinase JAK2 (Homo sapiens, UniProt O60674). Description: Inhibition of recombinant human JAK2 (831 to 1132 residues) expressed in insect cells using 5FAM-GEEPLYWSFPAKKK-NH2 as substrate after 10 mins by caliper assay. The essentials:
as §1

The target in data set [8] is T1, Tyrosine-protein kinase JAK1. The experiment in a line: Inhibition of JAK1 in human NCI-H1975 cells assessed as reduction in STAT3 phosphorylation after 1 hr by ELISA. In kind it is cell-based. The essentials:
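Cellular mode-of-action assay in NCI-H1975 cells, read as inhibition of STAT3 phosphorylation. EC50 was derived.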
(ELISA stands for enzyme-linked immunosorbent assay.)

The nature of data set [9]: Half life in CD1 mouse at 10 mg/kg, po administered via gavage by LC/MS/MS analysis. In kind it is ADME, organism-based. Conditions: in vivo. In outline: as §3
Data set [10] in a line: Clearance in CD1 mouse at 3 mg/kg, iv by LC/MS/MS analysis. In kind it is ADME, organism-based. Conditions: in vivo. The essentials:
as §2

The nature of data set [11]: Half life in CD1 mouse at 50 mg/kg, po administered via gavage by LC/MS/MS analysis. In kind it is ADME, organism-based. The following applies: in vivo. In outline: as §3
Data set [12] in a line: Volume of distribution at steady state in CD1 mouse at 3 mg/kg, iv by LC/MS/MS analysis. Format: ADME, organism-based. The following applies: in vivo, read-out: Vdss. The essentials:
as §2

The target of data set [13] is T2, Tyrosine-protein kinase JAK3 (Homo sapiens, UniProt P52333).
T2 sequence (P52333 whole entry): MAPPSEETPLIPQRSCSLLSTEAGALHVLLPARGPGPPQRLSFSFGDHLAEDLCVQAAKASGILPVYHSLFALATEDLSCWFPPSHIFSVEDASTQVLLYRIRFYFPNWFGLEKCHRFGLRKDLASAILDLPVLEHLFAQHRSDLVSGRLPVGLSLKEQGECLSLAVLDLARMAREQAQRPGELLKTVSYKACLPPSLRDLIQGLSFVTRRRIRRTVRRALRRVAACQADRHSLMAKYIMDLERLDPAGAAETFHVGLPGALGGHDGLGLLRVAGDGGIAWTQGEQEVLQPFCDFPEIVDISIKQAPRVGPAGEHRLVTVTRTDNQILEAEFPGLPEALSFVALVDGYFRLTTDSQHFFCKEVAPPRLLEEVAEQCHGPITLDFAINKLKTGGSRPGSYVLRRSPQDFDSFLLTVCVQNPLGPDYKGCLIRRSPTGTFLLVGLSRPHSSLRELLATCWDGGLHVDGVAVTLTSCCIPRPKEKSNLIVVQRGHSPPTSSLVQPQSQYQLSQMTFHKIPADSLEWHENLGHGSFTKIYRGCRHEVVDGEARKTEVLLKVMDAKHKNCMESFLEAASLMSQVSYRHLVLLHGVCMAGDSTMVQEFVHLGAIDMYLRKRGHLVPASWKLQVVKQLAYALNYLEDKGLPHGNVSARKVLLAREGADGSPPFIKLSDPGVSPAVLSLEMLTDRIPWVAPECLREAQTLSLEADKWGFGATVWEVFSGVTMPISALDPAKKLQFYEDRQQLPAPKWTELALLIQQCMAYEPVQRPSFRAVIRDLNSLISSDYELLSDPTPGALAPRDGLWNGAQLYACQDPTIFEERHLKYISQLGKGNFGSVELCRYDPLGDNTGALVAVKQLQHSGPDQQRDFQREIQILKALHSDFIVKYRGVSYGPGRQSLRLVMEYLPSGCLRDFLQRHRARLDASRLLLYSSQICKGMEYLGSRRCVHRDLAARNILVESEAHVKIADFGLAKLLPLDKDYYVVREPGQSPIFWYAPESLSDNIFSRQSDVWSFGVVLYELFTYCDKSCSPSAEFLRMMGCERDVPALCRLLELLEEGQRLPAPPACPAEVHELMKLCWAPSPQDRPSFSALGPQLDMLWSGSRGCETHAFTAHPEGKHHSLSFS
Description: Inhibition of recombinant human JAK3 (781 to 1124 residues) expressed in insect cells using 5FAM-GEEPLYWSFPAKKK-NH2 as substrate after 10 mins by caliper assay. In outline: as §1

T1 sequence (P23458 whole entry, the tested form may be a part): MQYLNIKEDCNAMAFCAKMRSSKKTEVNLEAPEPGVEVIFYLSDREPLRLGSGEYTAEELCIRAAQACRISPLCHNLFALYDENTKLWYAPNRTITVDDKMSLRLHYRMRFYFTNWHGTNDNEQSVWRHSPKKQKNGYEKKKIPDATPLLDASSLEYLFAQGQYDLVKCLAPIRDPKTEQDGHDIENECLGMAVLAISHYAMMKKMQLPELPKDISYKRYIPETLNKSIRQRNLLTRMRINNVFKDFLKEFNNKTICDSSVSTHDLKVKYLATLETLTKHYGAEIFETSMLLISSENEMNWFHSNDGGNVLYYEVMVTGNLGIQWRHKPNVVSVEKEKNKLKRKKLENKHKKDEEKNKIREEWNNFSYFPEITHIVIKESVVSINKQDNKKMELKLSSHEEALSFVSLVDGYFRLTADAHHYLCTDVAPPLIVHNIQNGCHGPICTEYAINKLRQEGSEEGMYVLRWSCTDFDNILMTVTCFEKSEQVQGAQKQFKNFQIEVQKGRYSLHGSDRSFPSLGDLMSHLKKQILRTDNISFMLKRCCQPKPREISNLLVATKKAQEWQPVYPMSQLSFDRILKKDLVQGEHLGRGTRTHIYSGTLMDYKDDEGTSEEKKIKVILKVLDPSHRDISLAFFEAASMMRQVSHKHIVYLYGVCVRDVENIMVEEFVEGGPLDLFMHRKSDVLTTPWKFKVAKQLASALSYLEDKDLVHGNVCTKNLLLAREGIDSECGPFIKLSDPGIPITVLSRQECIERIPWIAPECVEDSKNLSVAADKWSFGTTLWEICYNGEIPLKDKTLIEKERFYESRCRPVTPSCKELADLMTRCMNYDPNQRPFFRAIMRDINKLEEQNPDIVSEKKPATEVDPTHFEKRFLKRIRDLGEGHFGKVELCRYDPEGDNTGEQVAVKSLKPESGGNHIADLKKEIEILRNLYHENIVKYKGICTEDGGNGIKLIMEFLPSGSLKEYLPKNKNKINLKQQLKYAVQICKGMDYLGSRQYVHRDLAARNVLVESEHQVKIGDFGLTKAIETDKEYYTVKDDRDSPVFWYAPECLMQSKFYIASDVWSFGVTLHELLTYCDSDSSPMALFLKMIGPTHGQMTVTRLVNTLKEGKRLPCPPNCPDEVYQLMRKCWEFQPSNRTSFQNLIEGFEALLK
Sequence of Non-receptor tyrosine-protein kinase TYK2 (P29597 whole entry, the tested form may be a part): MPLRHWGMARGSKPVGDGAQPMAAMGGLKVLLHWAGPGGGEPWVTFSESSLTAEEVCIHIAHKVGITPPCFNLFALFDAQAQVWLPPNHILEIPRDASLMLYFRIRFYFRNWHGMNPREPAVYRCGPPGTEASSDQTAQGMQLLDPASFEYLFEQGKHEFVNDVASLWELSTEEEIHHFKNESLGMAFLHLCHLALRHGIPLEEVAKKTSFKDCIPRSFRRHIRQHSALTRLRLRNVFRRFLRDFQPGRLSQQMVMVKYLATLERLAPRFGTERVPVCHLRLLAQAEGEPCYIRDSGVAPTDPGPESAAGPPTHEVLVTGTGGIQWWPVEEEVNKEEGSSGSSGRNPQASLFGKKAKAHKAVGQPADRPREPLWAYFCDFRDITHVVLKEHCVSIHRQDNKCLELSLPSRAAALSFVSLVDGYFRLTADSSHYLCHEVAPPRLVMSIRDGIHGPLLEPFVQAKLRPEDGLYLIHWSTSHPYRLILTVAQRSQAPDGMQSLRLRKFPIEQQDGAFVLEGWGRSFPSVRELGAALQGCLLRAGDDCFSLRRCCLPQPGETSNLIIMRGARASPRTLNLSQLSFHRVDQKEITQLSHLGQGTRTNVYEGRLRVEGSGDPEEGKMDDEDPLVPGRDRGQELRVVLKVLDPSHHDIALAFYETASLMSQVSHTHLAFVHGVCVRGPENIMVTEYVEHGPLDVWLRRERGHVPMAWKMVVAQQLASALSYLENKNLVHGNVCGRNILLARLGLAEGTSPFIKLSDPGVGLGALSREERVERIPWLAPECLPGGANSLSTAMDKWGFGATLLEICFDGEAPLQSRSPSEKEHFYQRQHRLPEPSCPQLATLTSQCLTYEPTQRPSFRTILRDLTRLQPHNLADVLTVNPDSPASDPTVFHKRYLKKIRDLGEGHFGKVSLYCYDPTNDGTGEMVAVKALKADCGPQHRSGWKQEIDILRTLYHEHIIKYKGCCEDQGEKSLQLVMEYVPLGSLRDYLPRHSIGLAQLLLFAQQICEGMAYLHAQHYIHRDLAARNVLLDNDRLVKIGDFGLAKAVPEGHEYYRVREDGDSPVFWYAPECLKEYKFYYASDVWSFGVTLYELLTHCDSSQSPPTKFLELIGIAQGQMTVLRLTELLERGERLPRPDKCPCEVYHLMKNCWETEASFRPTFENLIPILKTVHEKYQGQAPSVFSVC
Sequence of Tyrosine-protein kinase JAK2 (O60674 whole entry, the tested form may be a part): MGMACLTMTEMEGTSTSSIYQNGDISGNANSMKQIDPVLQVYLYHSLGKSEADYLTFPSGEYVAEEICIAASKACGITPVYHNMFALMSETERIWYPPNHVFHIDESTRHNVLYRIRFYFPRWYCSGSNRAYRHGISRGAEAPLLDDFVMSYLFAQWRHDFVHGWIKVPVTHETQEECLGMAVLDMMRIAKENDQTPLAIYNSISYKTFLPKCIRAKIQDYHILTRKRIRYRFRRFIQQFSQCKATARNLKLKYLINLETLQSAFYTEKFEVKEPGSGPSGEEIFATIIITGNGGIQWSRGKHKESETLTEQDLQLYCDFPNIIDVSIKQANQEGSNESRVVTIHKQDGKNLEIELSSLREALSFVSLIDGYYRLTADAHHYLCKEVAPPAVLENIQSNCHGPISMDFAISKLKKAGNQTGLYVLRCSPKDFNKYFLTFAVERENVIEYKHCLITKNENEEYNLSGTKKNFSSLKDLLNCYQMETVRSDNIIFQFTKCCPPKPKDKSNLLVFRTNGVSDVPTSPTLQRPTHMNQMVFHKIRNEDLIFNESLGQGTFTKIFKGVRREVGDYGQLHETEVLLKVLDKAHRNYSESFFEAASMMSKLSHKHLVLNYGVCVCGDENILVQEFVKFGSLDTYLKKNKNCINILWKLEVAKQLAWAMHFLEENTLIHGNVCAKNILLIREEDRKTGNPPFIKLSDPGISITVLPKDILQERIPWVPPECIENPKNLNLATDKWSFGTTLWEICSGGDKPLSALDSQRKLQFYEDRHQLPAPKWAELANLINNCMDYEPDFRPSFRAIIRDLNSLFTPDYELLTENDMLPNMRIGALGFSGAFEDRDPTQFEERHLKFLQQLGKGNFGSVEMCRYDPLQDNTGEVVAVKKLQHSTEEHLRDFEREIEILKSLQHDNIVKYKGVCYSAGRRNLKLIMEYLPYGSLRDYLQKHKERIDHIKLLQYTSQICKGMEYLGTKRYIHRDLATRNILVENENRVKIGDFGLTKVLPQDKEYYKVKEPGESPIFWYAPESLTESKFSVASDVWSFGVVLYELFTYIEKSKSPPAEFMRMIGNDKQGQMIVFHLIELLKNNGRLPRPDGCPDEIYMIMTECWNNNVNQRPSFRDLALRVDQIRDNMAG

In the case of `CC[C@@H](C)Nc1nc(Nc2cc(N3C[C@@H]4C[C@H]3CN4C)cnc2F)ncc1C`, the IC50 was above 30000 nM in data set [1], 34 nM in data set [2], above 30000 nM in data set [7] and above 30000 nM in data set [13]. Besides, the inhibition in data set [3] stood at 100%. The half-life is 2.4 h in data set [4], 4.7 h in [9] and 5.3 h in data set [11]. The bioavailability in data set [5] came to 30%. The same molecule came in with a Time in data set [6] of 12 h. Moreover, the EC50 in data set [8] came out at 30 nM. This molecule displayed a clearance in [10] of 68.7 mL/min/kg. The Vd in data set [12] is 10.3 L/kg.
